# A selection: hits, their analogues and other compounds. The true share with any hit is near 3.8%.
# BB579 growth dn: yeast BB579 growth reduction in restrictive medium. S. cerevisiae BB579 growth, OD615, 48 h. inhibition, % at 10 µM. hit rate 0.51% among 140,000. AID 804;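 active = inhibition above a set limit, 3 SD over the mean compound inhibition, cut at about 44% in these data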
#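 test system = yeast BB579 (DeaD) | buffer or medium = restrictive CSMM-D medium | doses = single compound dose of 10 µM, 0.25% DMSO final | times = 4 h preincubation and 48 h exposure at 30 °C | technique = culture absorbance at 615 nm | benchmarks = amphotericin B 10 µg/mL, positive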
# Measles CPE: protection of cells from measles virus | Measles virus-infected cells, CPE protection, absorbance | protection (pct of control), % at 4 µM | hit rate 1.5% among 140,000; in the data active = protection mostly above about 24%, no sharp cut-off; inactive = mostly below about 26%
# RAM network inh: inhibitors of the yeast RAM network. S. cerevisiae dse1pr::URA3 reporter, 5-FOA growth OD615, 2 d; analog-sensitive cbk1-as2 kinase mutant strain. AID 868. hit rate 1.8% among 190,000. inhibition, % at 50 µM;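 active = inhibition above a set limit, 3 SD over mean compound inhibition, cut at about 8.4% in these data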;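 note: 0% = DMSO-only wells with no growth and 100% = 10 µM 1-NA-PP1 full growth; inhibition rescues growth on 5-FOA so higher OD means more RAM inhibition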
# SDO1 yeast rescue: restores growth of sdo1-depleted yeast. AID 817. S. cerevisiae sdo1-depleted JHY4D growth rescue, OD600 30 h; stronger effect = higher value; pdr5 snq2 efflux-pump mutant strain. z-score at 10 µM. hit rate 0.21% among 140,000;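 active = z-score above 3 at both the 24 hr and the 30 hr optical density reads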;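 note: z-score against mean and SD of all compound wells on the same plate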
# Yeast lifespan up: extends the lifespan of yeast. S. cerevisiae growth with nicotinamide, OD615; deaD strain in restrictive glucose medium. inhibition of the nicotinamide effect, % at 10 µM. hit rate 0.68% among 130,000;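 active = inhibition above a set limit, placed 3 SD over the median of all compounds, cut at about 26% in these data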;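 note: 0% = nicotinamide-treated wells and 100% = cells grown without nicotinamide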
#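 Buffer or medium: CSMM-D glucose medium, restrictive; test system: modified budding yeast, DeaD strain; compound: single dose 10 µM compound, 0.25% DMSO; schedule: culture preincubation 4 h, compound exposure 48 h, both 30 °C; detection: optical density (absorbance) at 615 nm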
# Active calls of the source: *; . = no result shown.
SMILES,BB579 growth dn,Measles CPE,RAM network inh,SDO1 yeast rescue,Yeast lifespan up
O=C(O)c1ccc(NC(=S)NC(=O)c2ccc(-c3ccccc3)cc2)cc1,.,.,0.6,.,.
CC(C)CNC(=O)c1ccccc1NC(=O)c1ccc(CN2CCOCC2)cc1,-19.0,10.9,1.5,1.19,3.4
COC(=O)/C=C1\OC(c2ccccc2)=CC1=O,-14.7,9.8,-0.9,-0.9,38.0*
COc1ccc(/C=N/Nc2nnc(Cc3ccc(OC)c(OC)c3)c(=O)[nH]2)cc1,-25.8,21.8,4.2,0.47,2.1
CCOC(=O)c1cc(-c2ccccc2)sc1NC(=O)COC(=O)c1cccc(S(N)(=O)=O)c1,.,.,5.7,.,.
COc1ccc(N2CCN(c3oc(COc4ccccc4)nc3C#N)CC2)cc1,-21.5,5.8,10.3*,0.12,-3.5
O=C(N/N=C/c1cccc(Oc2ccc([N+](=O)[O-])cc2[N+](=O)[O-])c1)c1cncc(Br)c1,-15.7,15.0,2.5,-0.03,-16.1
CN(C)S(=O)(=O)Oc1ccsc1C(=O)Nc1cccc(Cl)c1,-2.6,12.8,3.4,-0.36,-10.7
CCOC(=O)C1=C(C)NC(C)=C(C(=O)OCC)C1c1sccc1C,-28.1,16.6,-0.4,-0.92,24.4
O=C(CCSc1nc(-c2ccco2)cc(C(F)(F)F)n1)NCCc1ccccc1,-73.7,6.2,9.9*,-0.57,-8.7
CN1CCc2c(sc3c2C(=O)NC(c2ccccn2)N3)C1 (centres undefined),-20.4,3.9,-0.2,0.44,-3.1
CC(/C=C1\N=C(SCc2ccccc2)SC1=O)=C\c1ccccc1,-16.6,3.7,9.9*,0.19,0.6
Cc1nc2ncnn2c(C)c1CCC(=O)N1CCc2ccccc21,-21.8,39.6*,1.1,-0.63,7.3
CC(C)(C)n1nc(-c2ccc(F)cc2)c2c(N)ncnc21,87.6*,1.1,-0.2,-2.67,-6.1
CCOc1ccc(N(CC(=O)Nc2ccc(OC)cc2)S(C)(=O)=O)cc1,-3.4,47.7*,0.7,1.08,-11.8
COC(=O)/C(=C/c1c[nH]c2ccccc12)[N+](=O)[O-],-31.7,15.8,-1.1,0.01,26.2*
CCSC1=NSC2=NC(=O)/C(=C\c3coc4ccccc4c3=O)C(=N)N12,-15.9,10.8,4.2,0.29,38.2*
CN1CCN(C(=O)c2ccccc2Nc2ccc(SC(F)F)cc2)CC1,.,.,1.0,.,.
O=C1COc2ccc(C(=O)COC(=O)Cc3ccsc3)cc2N1,.,.,0.6,.,.
COc1cccc2sc(Nc3nc(-c4ccccn4)cs3)nc12,87.9*,12.1,-0.8,-2.37,-3.8
COc1ccccc1/C=C/C(=O)OCc1nc2ccccc2c(=O)[nH]1,.,.,1.1,.,.
COC(=O)c1cc(NC(=O)CC2SCCNC2=O)cc(C(=O)OC)c1 (centres undefined),0.3,48.0*,2.3,1.84,-11.3
O=C1CC(c2ccccc2)n2nc(N3C(=O)CCC3=O)nc2N1 (centres undefined),8.7,52.0*,1.6,0.35,-7.1
O=C(CN1C(=O)C2CC=CCC2C1=O)NCC1COc2ccccc2O1 (centres undefined),-2.3,2.9,0.1,0.08,-20.9
Cc1noc(C)c1COc1cccc(C(=O)NC(C)(C)C)c1,.,.,-0.4,.,.
SMILES,BB579 growth dn,Measles CPE,RAM network inh,SDO1 yeast rescue,Yeast lifespan up
CCOC(=O)c1c(C)[nH]c(C(=O)OCC(=O)Nc2cc(C)c(Cl)cc2OC)c1C,-56.2,5.1,0.7,0.79,-19.3
COc1cccc2c(=O)c3c(cnn3C)n(C)c12,73.9*,8.7,-0.8,2.28,-20.1
c1ccc(-c2nnnc3ccccc23)cc1,-13.1,7.4,2.8,-0.63,-1.3
CCc1c(C(=O)Nc2cc(C)ccc2OC)[nH]c(C)c1C(C)=O,-52.3,6.5,3.7,-2.13,-15.9
Cc1nc2c(ccc3nc(NC(=O)Cc4ccccc4)sc32)s1,-19.7,3.0,11.4*,-1.44,-3.5
O=C(COC(=O)c1ccccc1F)Nc1cccnc1Cl,.,.,1.4,.,.
Cc1cc(NCCO)nc(N2CCOCC2)n1,-22.6,14.3,-0.1,0.8,1.2
CC(C)c1ccccc1NC(=O)C1CN(S(=O)(=O)c2ccccc2)CCN1S(=O)(=O)c1ccccc1 (centres undefined),-28.9,9.5,8.6*,-1.15,2.0
Cn1c(=O)[nH]c(=O)c2c1nc(N1CCCCCC1)n2CCN1CCCCCC1,-13.0,38.6*,1.4,1.19,-6.7
Fc1cccc(Nc2cc(-n3cccn3)ncn2)c1,-32.7,7.8,0.1,-0.54,-19.4
O=[N+]([O-])c1cccc(N=NN(CCO)c2cccc([N+](=O)[O-])c2)c1,-31.7,28.0,2.5,-1.95,-6.2
CCN(c1ccc(NC(=O)COC(=O)CCC(=O)c2ccc(F)cc2)cc1)C(C)C,-49.0,16.7,0.5,-0.53,-8.4
CN1CCCN(Cc2nc(-c3cccc(C(F)(F)F)c3)no2)CC1,.,.,0.0,.,.
Cc1cccc(NC(=O)CSc2nc(N)cc(N)n2)c1,-42.8,13.0,-0.1,0.58,.
CCN1C(=O)/C(=C/c2cccs2)S/C1=N\S(=O)(=O)c1ccc(C)cc1,-15.4,26.9,4.9,0.28,-1.2
O=C1NC(CCc2ccccc2)C(=O)N1CCOc1cccc(Br)c1 (centres undefined),.,.,6.7,.,.
CCCCn1c(N)c(N(CCC(C)C)C(=O)COC(=O)c2ccco2)c(=O)[nH]c1=O,-36.0,31.1*,3.0,1.53,-19.9
Cc1cccc(Cn2c(C(=O)OC(C)C)cc3c2ccn3C)c1,7.0,17.4,11.2*,-0.16,-3.7
O=C1CC(c2ccccc2)CC(O)=C1C=Nc1ccccc1 (centres undefined),.,.,1.0,.,.
CCOC(=O)c1oc2ccccc2c1CSc1nnnn1-c1ccc(C)cc1,-23.6,15.7,10.2*,-0.51,3.7
COc1cc(/C=N/n2c(C)n[nH]c2=S)ccc1OCc1ccc(F)cc1,-10.5,121.8*,2.6,-0.59,1.1
O=C(Nc1ccccc1O)c1nc(Cl)ccc1Cl,.,.,0.7,.,.
CN1CCN(CC(=O)Nc2ccc(Cl)cc2Cl)CC1,-25.1,4.7,1.3,0.08,40.0*
COC(=O)CSc1nnnn1-c1ccccc1,-48.8,7.5,-0.8,-0.2,-10.7
O=C(/C=C/c1cn(-c2ccccc2)nc1-c1ccccc1)Nc1ccc(C(=O)O)cc1,.,.,8.9*,.,.
Cc1ccccc1NC(=O)c1ccc(CN2CCC(Cc3ccccc3)CC2)cc1,-14.9,50.7*,-0.5,-0.72,-14.6
O/N=C/c1cc(Cl)ccc1OCc1cccc2ccccc12,75.6*,5.0,3.2,-1.06,-8.6
O=c1c2cc(N3CCOCC3)ccc2[nH]c(=S)n1Cc1ccccc1Cl,.,.,8.5*,.,.
Cc1ccc(-c2nc3sc(C(N)=O)c(N)c3c3c2CCCC3)cc1,46.4*,1.9,-1.0,-2.02,-6.8
CCOC(=O)/C(C#N)=C\C1=C(N2CCCC2)CC(C)(CC)OC1 (centres undefined),-11.8,19.1,-0.1,-0.21,.
